Results from ChEMBL document CHEMBL1177660, “Discovery of novel purine derivatives with potent and selective inhibitory activity against c-Src tyrosine kinase” (Bioorg Med Chem, 2010).

How the values were obtained:
[1] = molecular target: T1, Proto-oncogene tyrosine-protein kinase Src (Homo sapiens, UniProt P12931); experiment: Inhibition cSRC
[2] = molecular target: T1, Proto-oncogene tyrosine-protein kinase Src; experiment: Inhibition cSRC at 10 uM
In short: (§1)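 Purified kinases assayed by ELISA on wells coated with 20 µg/mL poly(Glu,Tyr)4:1. Detected with PY99 anti-phosphotyrosine, HRP anti-mouse IgG and o-phenylenediamine; A492.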

[3] = molecular target: Vascular endothelial growth factor receptor 2 (Homo sapiens) (UniProt P35968); experiment: Inhibition KDR at 10 uM; in short: as §1
[4] = molecular target: T1, Proto-oncogene tyrosine-protein kinase Src; experiment: Inhibition of human SRC-mediated invasion of human MDA-MB-231 cells; format: cell-based
In short: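 Matrigel-coated (1 mg/mL) Transwell filters, 8 lm pores, with 10% FBS in the lower chamber. MDA-MB-231 cells and compound or DMSO were added together to the upper chamber and invaded 18 h at 37 °C. Non-invaded cells were removed. Invaded cells were stained with crystal violet, extracted with 10% acetic acid and read at 595 nm. Mean of three experiments, SD.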

[5] = molecular target: Platelet-derived growth factor receptor beta (Homo sapiens) (UniProt P09619); experiment: Inhibition PDGFRbeta at 10 uM; in short: as §1
[6] = molecular target: Receptor tyrosine-protein kinase erbB-2 (Homo sapiens) (UniProt P04626); experiment: Inhibition ErbB2 at 10 uM; in short: as §1
[7] = molecular target: T2, Mast/stem cell growth factor receptor Kit (Homo sapiens, UniProt P10721); experiment: Inhibition kit at 10 uM; in short: as §1
[8] = molecular target: Vascular endothelial growth factor receptor 1 (Homo sapiens) (UniProt P17948); experiment: Inhibition VEGFR1 at 10 uM; in short: as §1
[9] = molecular target: T3, Tyrosine-protein kinase ABL1 (Homo sapiens, UniProt P00519); experiment: Inhibition cABl; in short: as §1
[10] = molecular target: Ephrin type-A receptor 2 (Homo sapiens) (UniProt P29317); experiment: Inhibition EphA2 at 10 uM; in short: as §1
[11] = molecular target: Hepatocyte growth factor receptor (Homo sapiens) (UniProt P08581); details: 10 uM
[12] = molecular target: T1, Proto-oncogene tyrosine-protein kinase Src; experiment: Inhibition of SRC phosphorylation in human MDA-MB-231 cells; format: cell-based
In short: (§2)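 MDA-MB-231 cells, 4.5×10^5 per well, plated overnight. Then exposed for 24 h to 1, 3 or 10 µM compound or DMSO alone. Western blot probed p-Src (Tyr416), total Src, p-FAK (Tyr861), FAK and GAPDH. Three independent blots.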

MDA-MB-231 = experiment: Antiproliferative activity against human MDA-MB-231 cells assessed as viability after 24 hrs by MTT assay; format: functional
In short: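 MDA-MB-231 cells (ATCC; L15 medium, 10% FBS, 37 °C, 5% CO2) exposed to test concentrations for 24 h; viability scored by MTT.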

[13] = molecular target: Focal adhesion kinase 1 (Homo sapiens) (UniProt Q05397); experiment: Inhibition of FAK phosphorylation in human MDA-MB-231 cells by Western blotting; format: cell-based; in short: as §2
[14] = molecular target: T3, Tyrosine-protein kinase ABL1; experiment: Inhibition cABl at 10 uM; in short: as §1
[15] = molecular target: T4, Ephrin type-B receptor 2 (Homo sapiens) (UniProt P29323); experiment: Inhibition EphB2 at 10 uM; in short: as §1
T4 sequence (whole entry): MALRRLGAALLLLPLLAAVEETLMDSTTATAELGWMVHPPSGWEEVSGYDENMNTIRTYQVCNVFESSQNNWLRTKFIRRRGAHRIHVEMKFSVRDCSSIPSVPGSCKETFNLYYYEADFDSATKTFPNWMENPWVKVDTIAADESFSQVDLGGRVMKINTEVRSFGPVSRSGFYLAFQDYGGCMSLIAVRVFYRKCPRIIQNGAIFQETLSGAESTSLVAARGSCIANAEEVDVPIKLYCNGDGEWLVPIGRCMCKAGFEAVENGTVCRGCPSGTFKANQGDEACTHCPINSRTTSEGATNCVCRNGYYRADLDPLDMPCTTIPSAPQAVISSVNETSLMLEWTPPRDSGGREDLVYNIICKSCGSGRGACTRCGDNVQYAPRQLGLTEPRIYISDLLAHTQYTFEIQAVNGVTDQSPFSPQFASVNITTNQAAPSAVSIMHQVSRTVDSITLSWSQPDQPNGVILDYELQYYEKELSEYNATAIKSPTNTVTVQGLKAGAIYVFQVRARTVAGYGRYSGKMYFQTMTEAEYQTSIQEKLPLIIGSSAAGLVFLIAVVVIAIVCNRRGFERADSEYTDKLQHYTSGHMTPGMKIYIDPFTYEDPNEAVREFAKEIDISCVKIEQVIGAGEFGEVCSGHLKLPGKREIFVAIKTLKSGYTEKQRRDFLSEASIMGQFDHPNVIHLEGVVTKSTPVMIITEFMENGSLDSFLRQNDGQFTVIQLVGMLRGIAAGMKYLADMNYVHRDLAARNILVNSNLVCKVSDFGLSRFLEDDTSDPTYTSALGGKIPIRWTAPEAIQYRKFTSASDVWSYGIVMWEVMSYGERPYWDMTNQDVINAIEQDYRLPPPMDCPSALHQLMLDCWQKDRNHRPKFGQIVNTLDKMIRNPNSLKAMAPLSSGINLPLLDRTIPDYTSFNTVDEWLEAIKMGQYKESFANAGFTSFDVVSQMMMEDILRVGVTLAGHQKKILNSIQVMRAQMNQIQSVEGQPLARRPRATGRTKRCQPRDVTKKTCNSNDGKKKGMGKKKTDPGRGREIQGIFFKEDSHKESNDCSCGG

[16] = molecular target: Fibroblast growth factor receptor 1 (Homo sapiens) (UniProt P11362); experiment: Inhibition FGFR1 at 10 uM; in short: as §1
[17] = molecular target: Fibroblast growth factor receptor 2 (Homo sapiens) (UniProt P21802); details: 10 uM
[18] = molecular target: T2, Mast/stem cell growth factor receptor Kit; experiment: Inhibition kit; in short: as §1
[19] = molecular target: T1, Proto-oncogene tyrosine-protein kinase Src; experiment: Inhibition of human SRC-mediated migration of human MDA-MB-231 cells by wound-healing assay

T1 sequence (P12931 2-536 limits assumed): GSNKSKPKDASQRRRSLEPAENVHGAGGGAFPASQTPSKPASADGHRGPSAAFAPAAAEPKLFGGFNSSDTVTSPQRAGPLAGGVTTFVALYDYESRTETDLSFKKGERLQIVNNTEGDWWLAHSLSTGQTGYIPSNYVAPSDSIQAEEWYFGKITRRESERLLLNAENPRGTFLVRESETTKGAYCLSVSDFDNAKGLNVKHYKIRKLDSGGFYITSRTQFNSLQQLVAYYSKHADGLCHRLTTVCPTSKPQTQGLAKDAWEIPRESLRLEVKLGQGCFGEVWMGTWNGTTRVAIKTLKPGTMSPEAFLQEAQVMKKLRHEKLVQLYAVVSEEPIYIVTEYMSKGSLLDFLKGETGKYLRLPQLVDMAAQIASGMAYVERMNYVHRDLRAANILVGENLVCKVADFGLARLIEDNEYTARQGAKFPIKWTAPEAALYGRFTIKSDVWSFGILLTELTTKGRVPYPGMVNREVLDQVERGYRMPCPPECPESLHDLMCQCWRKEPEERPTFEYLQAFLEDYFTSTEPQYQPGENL
T3 sequence (P00519 whole entry): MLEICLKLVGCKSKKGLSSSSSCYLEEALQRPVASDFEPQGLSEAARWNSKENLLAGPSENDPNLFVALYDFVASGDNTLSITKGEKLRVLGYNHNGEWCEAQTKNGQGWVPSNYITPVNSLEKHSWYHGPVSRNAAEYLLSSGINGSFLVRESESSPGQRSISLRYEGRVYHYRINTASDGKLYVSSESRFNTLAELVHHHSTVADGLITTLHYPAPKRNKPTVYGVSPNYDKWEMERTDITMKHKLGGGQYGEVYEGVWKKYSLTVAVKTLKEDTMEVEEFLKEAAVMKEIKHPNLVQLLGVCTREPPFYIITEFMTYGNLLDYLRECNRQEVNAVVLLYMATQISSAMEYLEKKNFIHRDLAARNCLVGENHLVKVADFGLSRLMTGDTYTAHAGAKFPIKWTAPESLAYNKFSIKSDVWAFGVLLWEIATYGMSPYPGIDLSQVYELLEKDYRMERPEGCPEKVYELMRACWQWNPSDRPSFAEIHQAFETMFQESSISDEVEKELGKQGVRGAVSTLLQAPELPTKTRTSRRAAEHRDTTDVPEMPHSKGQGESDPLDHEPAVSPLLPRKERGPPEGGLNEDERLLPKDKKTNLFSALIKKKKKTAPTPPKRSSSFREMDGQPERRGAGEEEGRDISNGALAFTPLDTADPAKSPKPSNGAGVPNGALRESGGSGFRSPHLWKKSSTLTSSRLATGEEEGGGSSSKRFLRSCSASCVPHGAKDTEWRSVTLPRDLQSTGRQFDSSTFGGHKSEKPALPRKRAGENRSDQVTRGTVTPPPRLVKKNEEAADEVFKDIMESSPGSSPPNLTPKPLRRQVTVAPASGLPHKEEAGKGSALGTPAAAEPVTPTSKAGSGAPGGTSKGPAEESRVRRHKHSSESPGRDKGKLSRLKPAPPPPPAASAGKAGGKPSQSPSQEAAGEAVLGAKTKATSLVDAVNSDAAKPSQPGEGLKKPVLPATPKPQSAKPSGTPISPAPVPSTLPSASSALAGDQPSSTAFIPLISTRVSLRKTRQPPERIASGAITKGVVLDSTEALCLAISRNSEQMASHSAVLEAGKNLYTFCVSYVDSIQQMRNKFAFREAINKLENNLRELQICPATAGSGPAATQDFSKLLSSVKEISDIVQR
T2 sequence (P10721 whole entry): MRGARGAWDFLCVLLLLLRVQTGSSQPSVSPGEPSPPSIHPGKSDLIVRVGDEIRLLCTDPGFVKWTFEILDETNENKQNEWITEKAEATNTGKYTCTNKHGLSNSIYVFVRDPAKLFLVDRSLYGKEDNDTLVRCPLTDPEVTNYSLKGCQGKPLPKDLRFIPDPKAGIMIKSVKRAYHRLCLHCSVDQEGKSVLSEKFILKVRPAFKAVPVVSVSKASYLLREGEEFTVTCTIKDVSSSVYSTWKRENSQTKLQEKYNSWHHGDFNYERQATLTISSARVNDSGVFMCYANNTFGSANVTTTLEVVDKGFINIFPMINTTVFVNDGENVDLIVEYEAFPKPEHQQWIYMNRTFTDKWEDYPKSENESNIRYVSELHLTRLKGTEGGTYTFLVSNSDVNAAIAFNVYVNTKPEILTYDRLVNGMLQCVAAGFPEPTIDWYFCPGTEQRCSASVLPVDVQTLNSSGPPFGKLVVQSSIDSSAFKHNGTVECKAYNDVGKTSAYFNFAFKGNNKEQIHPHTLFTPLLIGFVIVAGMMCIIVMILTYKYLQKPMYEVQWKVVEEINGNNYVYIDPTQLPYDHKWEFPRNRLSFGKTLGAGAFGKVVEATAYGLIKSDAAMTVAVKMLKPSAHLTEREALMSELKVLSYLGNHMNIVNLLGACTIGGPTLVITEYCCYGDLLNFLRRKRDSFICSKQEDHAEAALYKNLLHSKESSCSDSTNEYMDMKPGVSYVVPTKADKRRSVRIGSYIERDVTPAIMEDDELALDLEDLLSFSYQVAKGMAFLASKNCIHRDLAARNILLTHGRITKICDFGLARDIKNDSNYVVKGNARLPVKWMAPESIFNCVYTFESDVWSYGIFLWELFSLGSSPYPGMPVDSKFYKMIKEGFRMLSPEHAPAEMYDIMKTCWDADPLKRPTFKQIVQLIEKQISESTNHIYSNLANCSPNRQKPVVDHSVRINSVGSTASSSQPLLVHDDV
Hepatocyte growth factor receptor (Homo sapiens), sequence (P08581 whole entry): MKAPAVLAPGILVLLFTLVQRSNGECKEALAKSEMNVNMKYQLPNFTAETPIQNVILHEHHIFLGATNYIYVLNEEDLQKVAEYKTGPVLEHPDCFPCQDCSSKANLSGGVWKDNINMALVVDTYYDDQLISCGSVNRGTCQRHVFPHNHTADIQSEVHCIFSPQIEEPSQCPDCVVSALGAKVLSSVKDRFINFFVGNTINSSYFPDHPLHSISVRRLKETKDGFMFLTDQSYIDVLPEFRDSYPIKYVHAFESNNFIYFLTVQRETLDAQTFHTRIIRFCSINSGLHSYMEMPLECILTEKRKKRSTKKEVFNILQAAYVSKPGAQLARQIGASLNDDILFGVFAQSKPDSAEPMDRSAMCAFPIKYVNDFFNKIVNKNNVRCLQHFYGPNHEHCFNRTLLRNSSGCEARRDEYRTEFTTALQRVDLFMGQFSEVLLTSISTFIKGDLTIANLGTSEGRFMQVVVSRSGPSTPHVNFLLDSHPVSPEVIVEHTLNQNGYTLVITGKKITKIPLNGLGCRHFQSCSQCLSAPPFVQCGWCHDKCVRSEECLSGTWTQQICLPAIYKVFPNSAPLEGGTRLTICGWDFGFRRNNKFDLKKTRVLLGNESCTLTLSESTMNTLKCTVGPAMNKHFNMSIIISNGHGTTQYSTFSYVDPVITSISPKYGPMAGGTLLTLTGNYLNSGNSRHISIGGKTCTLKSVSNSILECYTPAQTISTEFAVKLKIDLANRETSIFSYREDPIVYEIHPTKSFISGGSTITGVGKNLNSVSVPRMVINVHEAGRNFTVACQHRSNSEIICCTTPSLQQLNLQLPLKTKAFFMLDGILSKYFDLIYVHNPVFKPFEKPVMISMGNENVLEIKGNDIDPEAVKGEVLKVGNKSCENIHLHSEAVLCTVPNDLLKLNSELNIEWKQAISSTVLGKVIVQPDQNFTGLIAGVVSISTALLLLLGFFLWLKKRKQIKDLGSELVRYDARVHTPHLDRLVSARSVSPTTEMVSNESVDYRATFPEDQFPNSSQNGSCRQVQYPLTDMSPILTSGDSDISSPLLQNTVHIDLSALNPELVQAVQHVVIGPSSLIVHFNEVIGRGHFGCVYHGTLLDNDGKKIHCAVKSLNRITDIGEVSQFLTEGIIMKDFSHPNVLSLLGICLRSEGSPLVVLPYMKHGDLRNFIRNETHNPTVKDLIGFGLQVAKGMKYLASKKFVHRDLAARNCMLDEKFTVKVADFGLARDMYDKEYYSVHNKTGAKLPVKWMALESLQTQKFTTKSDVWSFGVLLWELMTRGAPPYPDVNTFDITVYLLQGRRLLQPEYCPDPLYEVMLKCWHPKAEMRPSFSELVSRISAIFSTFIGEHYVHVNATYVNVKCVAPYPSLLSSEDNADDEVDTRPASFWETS
Fibroblast growth factor receptor 1 (Homo sapiens), sequence (P11362 22-822 limits assumed): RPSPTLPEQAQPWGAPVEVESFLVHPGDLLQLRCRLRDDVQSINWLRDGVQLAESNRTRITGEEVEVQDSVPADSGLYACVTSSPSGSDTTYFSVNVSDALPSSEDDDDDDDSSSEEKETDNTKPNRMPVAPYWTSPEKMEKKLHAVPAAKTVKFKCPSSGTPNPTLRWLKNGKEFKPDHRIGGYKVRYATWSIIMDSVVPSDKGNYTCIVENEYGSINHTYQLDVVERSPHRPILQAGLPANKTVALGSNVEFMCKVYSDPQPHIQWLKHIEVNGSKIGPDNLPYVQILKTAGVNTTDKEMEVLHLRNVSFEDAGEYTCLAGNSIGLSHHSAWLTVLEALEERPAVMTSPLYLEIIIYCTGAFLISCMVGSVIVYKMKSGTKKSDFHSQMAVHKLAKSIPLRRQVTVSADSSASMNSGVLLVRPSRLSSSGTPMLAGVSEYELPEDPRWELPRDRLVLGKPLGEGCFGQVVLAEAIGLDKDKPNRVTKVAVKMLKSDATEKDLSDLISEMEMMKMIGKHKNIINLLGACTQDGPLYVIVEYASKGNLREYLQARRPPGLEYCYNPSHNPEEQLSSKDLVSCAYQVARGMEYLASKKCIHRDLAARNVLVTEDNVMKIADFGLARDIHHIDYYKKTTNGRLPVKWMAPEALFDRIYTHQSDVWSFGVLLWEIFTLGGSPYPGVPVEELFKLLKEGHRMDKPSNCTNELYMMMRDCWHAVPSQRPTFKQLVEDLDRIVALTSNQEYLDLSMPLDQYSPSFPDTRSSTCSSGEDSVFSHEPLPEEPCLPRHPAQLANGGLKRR

| Structure (SMILES) | IC50 [1] [nM] | further results |
| --- | --- | --- |
| c1ccc(Nc2nc(N3CCOCC3)nc3[nH]cnc23)cc1 | 750 | – |
| CC(=O)Nc1ccc(Nc2nc(N3CCN(CCO)CC3)nc3[nH]cnc23)cc1 | 1590 | – |
| Brc1ccc(Nc2ncnc3c2ncn3Cc2ccccc2)cc1 | > 10000 | inhibition [2]: 6.9% |
| Cc1cccc(Nc2nc(N3CCOCC3)nc3nc[nH]c23)c1 | 830 | – |
| COc1cccc(Nc2nc(N3CCOCC3)nc3[nH]cnc23)c1 | 930 | – |
| Brc1ccc(Nc2nc(N3CCOCC3)nc3c2ncn3Cc2ccccc2)cc1 | > 10000 | inhibition [2]: 10.1% |
| c1ccc(Cn2cnc3c(N4CCOCC4)ncnc32)cc1 | > 10000 | inhibition [2]: 0% |
| COc1ccc(Nc2nc(N3CCOCC3)nc3c2ncn3Cc2ccccc2)cc1 | > 10000 | inhibition [2]: 16% |
| NC(=O)c1ccc(Nc2nc(N3CCNCC3)nc3nc[nH]c23)cc1 | 2200 | – |
| Brc1ccc(Nc2nc(N3CCNCC3)nc3[nH]cnc23)cc1 | 1760 | – |
| Clc1ccc(Nc2nc(N3CCOCC3)nc3nc[nH]c23)cc1 | 340 | – |
| Brc1ccc(Nc2nc(N3CCOCC3)nc3[nH]cnc23)cc1 | 450 | – |
| COc1cccc(Nc2nc(N3CCNCC3)nc3nc[nH]c23)c1 | 1210 | – |
| Clc1ccc(Nc2nc(N3CCNCC3)nc3[nH]cnc23)cc1 | 1180 | – |
| OCCN1CCN(c2nc(Nc3ccc(Cl)cc3)c3[nH]cnc3n2)CC1 | 690 | – |
| NS(=O)(=O)c1cccc(Nc2nc(N3CCN(CCO)CC3)nc3nc[nH]c23)c1 | 340 | – |
| NC(=O)c1ccc(Nc2nc(N3CCOCC3)nc3nc[nH]c23)cc1 | 2010 | – |
| COc1cccc(Nc2nc(N3CCN(CCO)CC3)nc3nc[nH]c23)c1 | 1200 | – |
| NS(=O)(=O)c1ccc(Nc2nc(N3CCN(CCO)CC3)nc3nc[nH]c23)cc1 | 260 | – |
| NS(=O)(=O)c1ccc(Nc2nc(N3CCOCC3)nc3[nH]cnc23)cc1 | 20 | inhibition [3]: 47.2%; inhibition [4]: Dose-dependent effect; inhibition [5]: 17.2%; inhibition [6]: 43.1%; inhibition [7]: 83.1%; inhibition [8]: 0%; IC50 [9]: 6 µM; inhibition [10]: 48.7%; inhibition [11]: 43.2%; inhibition [12]: Dose-dependent effect; Activity (MDA-MB-231): > 95%; inhibition [13]: Dose-dependent effect; inhibition [14]: 73.4%; inhibition [15]: 11.5%; inhibition [16]: 48.7%; inhibition [17]: 4.1%; IC50 [18]: 1350 nM; inhibition [19]: Dose-dependent effect |
| OCCN1CCN(c2nc(Nc3ccccc3)c3nc[nH]c3n2)CC1 | 3140 | – |
| O=[N+]([O-])c1ccc(Nc2nc(N3CCOCC3)nc3nc[nH]c23)cc1 | 390 | – |
| Cc1cccc(Nc2nc(N3CCNCC3)nc3nc[nH]c23)c1 | 2420 | – |

| Structure (SMILES) | IC50 [1] [nM] | further results |
| --- | --- | --- |
| c1ccc(Cn2cnc3c(Nc4ccccc4)nc(N4CCNCC4)nc32)cc1 | > 10000 | inhibition [2]: 35.8% |
| NS(=O)(=O)c1cccc(Nc2nc(N3CCNCC3)nc3[nH]cnc23)c1 | 100 | – |
| O=[N+]([O-])c1cccc(Nc2nc(N3CCN(CCO)CC3)nc3[nH]cnc23)c1 | 340 | – |
| NC(=O)c1ccc(Nc2nc(N3CCN(CCO)CC3)nc3[nH]cnc23)cc1 | 1220 | – |
| NS(=O)(=O)c1cccc(Nc2nc(N3CCOCC3)nc3[nH]cnc23)c1 | 120 | – |
| COc1ccc(Nc2nc(N3CCNCC3)nc3c2ncn3Cc2ccccc2)cc1 | > 10000 | inhibition [2]: 22.5% |
| COc1ccc(Nc2nc(N3CCN(CCO)CC3)nc3nc[nH]c23)cc1 | 1330 | – |
| c1ccc(Cn2cnc3c(Nc4ccccc4)nc(N4CCOCC4)nc32)cc1 | > 10000 | inhibition [2]: 20.2% |
| O=[N+]([O-])c1ccc(Nc2nc(N3CCNCC3)nc3[nH]cnc23)cc1 | 1400 | – |
| COc1ccc(Nc2nc(N3CCOCC3)nc3[nH]cnc23)cc1 | 130 | – |
| NS(=O)(=O)c1ccc(Nc2nc(N3CCNCC3)nc3[nH]cnc23)cc1 | 1820 | – |
| c1ccc(Cn2cnc3c(N4CCOCC4)nc(N4CCOCC4)nc32)cc1 | > 10000 | inhibition [2]: 16.4% |
| CC(=O)Nc1ccc(Nc2nc(N3CCNCC3)nc3nc[nH]c23)cc1 | 1050 | – |
| O=[N+]([O-])c1ccc(Nc2nc(N3CCN(CCO)CC3)nc3nc[nH]c23)cc1 | 780 | – |
| O=[N+]([O-])c1cccc(Nc2nc(N3CCOCC3)nc3[nH]cnc23)c1 | 130 | – |
| CC(=O)Nc1ccc(Nc2nc(N3CCOCC3)nc3[nH]cnc23)cc1 | 650 | – |
| COc1ccc(Nc2nc(N3CCNCC3)nc3[nH]cnc23)cc1 | – | inhibition [2]: 90.5% |
| O=[N+]([O-])c1cccc(Nc2nc(N3CCNCC3)nc3nc[nH]c23)c1 | 950 | – |
| COc1ccc(Nc2nc(N3CCNCC3)nc3nc[nH]c23)cc1 | 2430 | – |
| Cc1cccc(Nc2nc(N3CCN(CCO)CC3)nc3nc[nH]c23)c1 | 2550 | – |
| c1ccc(Cn2cnc3c(Nc4ccccc4)ncnc32)cc1 | > 10000 | inhibition [2]: 13.9% |
| Cc1cccc(Nc2nc(N3CCNCC3)nc3[nH]cnc23)c1 | – | inhibition [2]: 86.6% |
